Screens as filed in PubChem.
PTK2B oligo ant: antagonists of human Pyk2 oligomerization; Q14289; Q293 cells, Pyk2 FERM NanoBiT luminescence; active compounds read low; z-score (the deposit names both 25 µM and 10 µM); hit rate 0.83% among 99,000;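 active = Z-score of -3 or lower, scaled per plate to the spread of control and sample wells; inactive = z-score above -3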;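 also: negative z-score means lost luminescence so less FERM oligomerization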
Target sequence (Q14289 whole entry, looked up): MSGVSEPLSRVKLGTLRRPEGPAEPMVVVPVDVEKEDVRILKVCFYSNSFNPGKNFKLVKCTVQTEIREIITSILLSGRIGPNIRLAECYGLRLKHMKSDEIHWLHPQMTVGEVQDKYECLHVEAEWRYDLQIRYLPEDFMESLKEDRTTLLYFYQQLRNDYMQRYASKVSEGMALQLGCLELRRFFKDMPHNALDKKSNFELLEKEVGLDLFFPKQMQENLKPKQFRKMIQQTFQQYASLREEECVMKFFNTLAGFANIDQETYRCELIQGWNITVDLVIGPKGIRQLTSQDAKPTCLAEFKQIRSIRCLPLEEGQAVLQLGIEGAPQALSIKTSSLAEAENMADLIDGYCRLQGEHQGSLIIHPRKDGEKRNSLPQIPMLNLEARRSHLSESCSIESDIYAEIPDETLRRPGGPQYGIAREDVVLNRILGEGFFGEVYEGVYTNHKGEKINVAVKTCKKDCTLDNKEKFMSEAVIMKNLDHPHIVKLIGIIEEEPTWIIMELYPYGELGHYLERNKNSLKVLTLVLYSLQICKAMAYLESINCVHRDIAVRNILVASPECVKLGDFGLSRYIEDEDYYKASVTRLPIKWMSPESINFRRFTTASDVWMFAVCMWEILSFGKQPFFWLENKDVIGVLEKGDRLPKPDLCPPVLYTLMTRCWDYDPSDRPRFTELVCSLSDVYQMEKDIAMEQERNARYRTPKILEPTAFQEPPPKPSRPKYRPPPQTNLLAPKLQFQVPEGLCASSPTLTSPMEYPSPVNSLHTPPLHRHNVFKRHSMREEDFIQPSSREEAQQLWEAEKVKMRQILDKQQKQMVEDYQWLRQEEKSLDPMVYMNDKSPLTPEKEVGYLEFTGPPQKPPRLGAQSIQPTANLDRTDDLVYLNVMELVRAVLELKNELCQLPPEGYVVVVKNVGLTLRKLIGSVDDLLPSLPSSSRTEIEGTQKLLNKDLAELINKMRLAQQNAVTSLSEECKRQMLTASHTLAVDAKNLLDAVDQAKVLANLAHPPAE
HUVEC prolif 384: inhibitors of human endothelial cell proliferation. HUVEC proliferation, CellTiter-Glo luminescence, 72 h; active compounds read low. viability, % at 10 µM (by protocol). hit rate 1.1% among 86,000;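 active = viability at or below 30%; inactive = viability above 30%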
bCat KO growth: beta-catenin-lacking colon tumor cell growth suppression. HCT116 beta-catenin knockout viability, CellTiter-Glo, 60 h; active compounds read low. viability, % at 10 µM. hit rate 1.5% among 140,000;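 active = viability at or under a set limit, the compound median less 4 SD, cut at about 6% in these data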
H69AR growth 86K: growth inhibitors of human H69AR lung tumor cells; H69AR lung tumor viability, ATP luminescence, 72 h; active compounds read low; hit rate 6% among 85,000; viability, % at 10 µM;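 active = viability at or below 40%; inactive = viability above 40%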;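 also: multidrug resistant small cell line overexpressing MRP-1 efflux transporter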
PTEN del growth: suppresses growth of cells with PTEN deletion; viability, % at 10 µM; AID 827; hit rate 1.2% among 140,000; HCT116 PTEN-null viability, CellTiter-Glo, 60 h; active compounds read low;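 active = viability at or below a set limit, 4 SD under the median of all tested compounds, cut at about 3.7% in these data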;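 also: PTEN knockout HCT116 line with beta catenin targeted HCT116 as companion control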
Fibroblast inh: blocks proliferation of human lung fibroblasts. viability, % at 10 µM. LL 47 human lung fibroblast viability, ATP luminescence; active compounds read low. hit rate 1.1% among 85,000;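 active = viability at or below 50% in the single dose screen; inactive = viability above 50%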;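 also: compound exposure lasted 72 h before the ATP readout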
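material = human LL 47 lung fibroblast cells | dosing = compounds added from tenfold dosing solution, 0.1% DMSO final | timing = overnight cell rest, 72 h compound treatment at 37 °C | measured by = CellTiter-Glo luminescence measuring cellular ATP | evaluation = % viability versus median cells-only luminescence | control set = cell-only wells, no compound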
A number is an active result; – = inactive; · = no result given. This excerpt belongs to a sample that is enriched for hits.

SMILES	PTK2B oligo ant	HUVEC prolif 384	bCat KO growth	H69AR growth 86K	PTEN del growth	Fibroblast inh
COc1ccc(N(CC(=O)Nc2cccc(OC)c2)S(=O)(=O)c2c(C)nn(C)c2C)cc1	–	–	–	–	–	–
Nc1cnc(Br)cc1Br	·	·	–	·	–	·
CC(=O)Nc1ccc(S(=O)(=O)N2CCCN(S(=O)(=O)c3ccc(NC(C)=O)cc3)CC2)cc1	–	–	–	–	–	–
Cc1cccc(N2CCN(C(=O)c3ccncc3)CC2C)c1 (configuration not stated)	–	–	–	29.5	–	–
O=C(Nc1ccc2c(c1)N(Cc1ccccc1)C(=O)c1ccccc1S2)NC1CC1	-3.14	–	–	–	–	–
CCn1c2ccccc2n2c(=O)c(=O)n(CC(=O)Nc3ccc(C(C)C)cc3)nc12	–	·	–	·	–	·
Nc1cc2nsnc2cc1Br	–	·	1.8	·	–	·
CCN(CC)C(=O)CSc1nnc(CNc2ccc(F)cc2)o1	–	–	–	–	–	–
N#Cc1c(NCCN)nc(-c2ccco2)c2c1CCCC2	–	–	–	7.1	–	40.8
CCC(=O)c1cc2c(C)cc(=O)oc2c(C)c1OC(=O)C(C)C	·	·	–	·	–	·
Clc1ccccc1-c1ccc(/C=N/n2cnnc2)o1	–	–	–	–	–	–
Cc1ccc(C(=O)Nc2nc3ccc(S(C)(=O)=O)cc3s2)s1	–	–	–	38	–	–
CC1(C)NC(=O)N(CC(=O)Nc2nc(-c3ccc(F)cc3)cs2)C1=O	–	·	–	·	–	·
CC(C)Cn1c(=O)c(C(=O)NCc2ccccn2)c(O)c2ccccc21	–	–	–	28.5	–	–
COc1ccccc1Oc1nc(-c2ccccc2)cc(C)c1S(C)(=O)=O	-3.53	–	–	–	–	–
O=C(COc1ncnc2ccccc12)Nc1cccc(S(=O)(=O)N2CCOCC2)c1	·	·	–	·	–	·
O=C(N/N=C/c1ccc2c(c1)OCO2)c1cc(-c2ccccc2)nc2ccccc12	·	·	–	·	–	·
O=C1C(=C2CCCCC2)SC(=S)N1Cc1ccco1	–	–	–	10.8	–	–
COc1cc(C(=O)Oc2ccccc2/C=N/NC(=O)c2ccc(C)c(Cl)c2)cc(OC)c1OC	·	·	5.2	·	2.7	·
CC(C(=O)Nc1ccccc1-c1ccccc1)N1CCCCC1 (configuration not stated)	–	–	–	2.6	–	–
Cc1cc(C2N=C(N)Nc3nc4ccccc4n32)c(C)n1-c1ccccc1Cl (configuration not stated)	–	–	–	–	–	–
Cc1ccc2nc(NC(=O)c3cccc(-c4cc5ccccc5oc4=O)c3)sc2c1	·	·	3.0	·	2.2	·
Cc1cc(C)n(-c2nc(Nc3ccccc3C(F)(F)F)nc(-n3nc(C)cc3C)n2)n1	-3.51	15.3	2.9	8.1	3.5	26.7
Oc1ccc2ccccc2c1/C=N/Nc1nnc(-c2ncc[nH]2)c2ccccc12	–	·	4.9	·	2.1	·
Cc1ccc(C2c3c(oc4ccccc4c3=O)C(=O)N2c2nnc(C(C)C)s2)o1 (configuration not stated)	·	–	–	8.4	–	–
SMILES	PTK2B oligo ant	HUVEC prolif 384	bCat KO growth	H69AR growth 86K	PTEN del growth	Fibroblast inh
Cc1noc(C)c1C(=O)N1CCc2ccccc21	–	–	–	–	–	–
CCn1nc(C(=O)OC(C(=O)c2c[nH]c3ccccc23)c2ccccc2)c2ccccc2c1=O (configuration not stated)	–	·	–	·	–	·
CCOC(=O)/C(=C\c1ccc(OC(F)F)cc1)C1=Nn2c(nnc2-c2ccc(Cl)cc2)SC1	·	·	1.4	·	2.1	·
CCN(CC)S(=O)(=O)c1ccc(C(=O)Nc2cc(C)cc(C)c2)cc1	–	–	–	–	–	–
Cc1nc(NCc2ccco2)c(C#N)c2c1COC(C)(C)C2	–	–	–	–	–	–
CCCCc1ccc(-c2nc(NC(=O)C3C4CCC(O4)C3C(=O)O)sc2C)cc1 (configuration not stated)	·	·	–	·	–	·
Cc1ccc(SC(c2ccccc2)C(Cn2cncn2)C(=O)c2ccccc2)cc1 (configuration not stated)	–	·	–	·	–	·
CCOC(=O)CNC(=O)CNC(=O)c1ccc(OCC(C)C)cc1	–	–	–	–	–	–
CCCCC(=O)NC(c1ccc([N+](=O)[O-])cc1)c1c(O)ccc2ccccc12 (configuration not stated)	·	·	–	·	–	·
CCCc1nc2ccccc2c(C(=O)OCC(=O)Nc2cccc(S(=O)(=O)N3CCOCC3)c2)c1CC	-4.56	–	–	34.8	·	–
CCc1nc(SCc2ccc(F)cc2)[nH]c(=O)c1C#N	–	–	–	–	–	–
S=c1[nH]ncn1/N=C/c1cccc(Oc2ccccc2)c1	–	–	–	1.7	–	–
Cc1nnc2sc(-c3cc4ccccc4o3)nn12	·	–	·	–	·	–
COc1cccc(C(=O)Nc2cccc(NC(C)=O)c2)c1	–	–	–	33	–	·
O=C(N/N=C/c1ccc(N2CCCCC2)o1)c1ccccc1[N+](=O)[O-]	·	·	–	·	–	·
Cc1cc(NC(=O)CSc2nc(C(C)C)nc3ccccc23)no1	–	–	–	14.2	–	–
Cc1cc(C)c2c(=O)n(CC(=O)NCCCN3CCN(c4ccccc4F)CC3)sc2n1	·	–	1.7	0.4	1.8	27.6
CC1(C)Cc2c(sc3c4nnnn4c4nnnn4c23)CO1	·	–	–	2.5	–	–
CSc1ncc(Cl)c(C(=O)Nc2ccccc2Cl)n1	·	·	–	·	–	·
Cc1ccc(SCC(=O)NC(=O)c2ccc(S(=O)(=O)N(C)C)cc2)cc1C	·	·	–	·	–	·
Cc1cc2c(cc1C)CSC(c1ccc3ccccc3c1O)SC2	–	–	–	38	–	–
CC(C)CNc1c(N)c(=O)oc2ccccc12	–	–	–	–	–	–
Nc1nc(Nc2ccc(Cl)cc2)nc2ccccc12	–	–	–	21.0	–	–
CCn1c(SCC(=O)NC(=O)Nc2ccc3c(c2)OCCO3)nnc1-c1cccs1	–	–	–	–	–	–
COCCCNC(=O)c1c(N)n(-c2ccc3c(c2)OCO3)c2nc3ccccc3nc12	–	–	–	27.6	–	–
SMILES	PTK2B oligo ant	HUVEC prolif 384	bCat KO growth	H69AR growth 86K	PTEN del growth	Fibroblast inh
CN(C)C(=O)N1CCN(C(=O)N2CCOCC2)CC1	–	–	–	–	–	–
Cc1ccccc1-c1nc(CN2CCC(C(=O)O)CC2)c(C)o1	·	–	–	–	–	–
c1ccc(-c2nnc(-c3ccccn3)nc2NC2CCCCC2)cc1	–	18.5	4.0	36.7	–	18.8
CC(C)(C)C1CCc2c(C(=O)NNC(=O)CCC(=O)O)csc2C1 (configuration not stated)	·	·	–	·	–	·
O=C(Oc1cccc2cccnc12)c1cccs1	–	–	4.1	1.6	1.9	3.4
C=CCNC(=O)C1(c2ccccc2)CC1(Cl)Cl (configuration not stated)	–	·	–	·	–	·
COCCCNCCOCCOc1ccc(Cl)cc1C(C)(C)C	·	·	0.9	·	1.1	·
CNc1nnc(-c2cc3cc(Cl)ccc3oc2=O)s1	–	–	–	–	–	–
